Assay results from different studies.
Lines come from different studies, so protocols differ.

Compound	species	medium	route	dose	notes	endpoint	value
COc1ccc(C(O)COc2ccc(-c3csc(-c4ccc(OCC(O)c5ccc(OC)c(OC)c5)cc4)n3)cc2)cc1OC (centres unmarked)	C57BL/6 mouse	plasma	intravenous	3 mg/kg	–	C0	5280 ng/mL
COc1cc(OC)c2nccc(N3CCc4c(cc(Cn5ccnc5)cc4-c4cn(C)nc4C(F)(F)F)C3=O)c2c1	male CD-1 mouse	plasma	intravenous	3 mg/kg	–	C0	1600 ng/mL
C=CC(=O)Nc1cc(Nc2nccc(Nc3cc(Cl)c(F)cc3C(C)(C)O)n2)c(OC)cc1N1CC[C@@H](N(C)C)C1	beagle dog	plasma	intravenous	1 mg/kg	–	clearance	30.9 mL/min/kg
C=CC(=O)N1CC2CC(n3nc(-c4ccc(C(=O)Nc5ccccn5)cc4)c4c(N)ncnc43)CC2C1 (centres unmarked)	male Wistar rat	plasma	oral	30 mg/kg	–	Tmax	2 h
CCn1c(=O)c(-c2cc(NC(=O)Nc3ccccc3)c(F)cc2Br)cc2cnc(NC)cc21	beagle dog	plasma	oral	5 mg/kg	single dose	CL/F	21 mL/min/kg
CCc1cc(C(=O)NC)c2nccc(N3CCc4c(cc(Cn5ccnc5)cc4-c4cn(C)nc4C(F)(F)F)C3=O)c2c1	male Sprague-Dawley rat	plasma	oral	100 mg/kg	single dose	Tmax	1.3 h
COc1cc2c3c(n(CCCN4CCOCC4)c(=O)c2cc1OC)-c1cc2c(cc1C3=O)OCO2	male beagle dog	plasma	intravenous	100 mg/m²	infusion	Cmax	461 ng/mL
Cc1ccc2cncc(N3CCc4c(cc(Cn5ccnc5)cc4-c4cn(C)nc4C(F)(F)F)C3=O)c2c1	male CD-1 mouse	plasma	intravenous	3 mg/kg	–	C0	5480 ng/mL
COc1ccnc(CNC(=O)c2cn(Cc3ccc(Cn4ccccc4=O)cc3)nc2C(F)(F)F)c1F	male beagle dog	plasma	oral	1 mg/kg	–	Cmax	200 ng/mL
CC(C)Oc1c(NC(=O)c2ccc(NC(=O)[C@H](CC(N)=O)NC(=O)c3ccc(NC(=O)c4ccc(C#N)cc4)cc3)cc2)ccc(C(=O)Nc2ccc(C(=O)O)cc2)c1O	male CD-1 mouse	plasma	subcutaneous	5 mg/kg	single dose	CL/F	163 mL/min/kg
CC(C)(C)c1ccc(O)c(CN(Cc2cc(C(C)(C)C)ccc2O)C2CCC(NC(N)=O)CC2)c1 (centres unmarked)	male C57BL/6 mouse	plasma	intraperitoneal	25 mg/kg	single dose	clearance	26.7 mL/min/kg
CC[C@@H]1CN(C(=O)NCC(F)(F)F)C[C@@H]1c1cnc2cnc3[nH]ccc3n12	beagle dog	plasma	oral	1 mg/kg	single dose	Cmax	89.4 ng/mL
Cc1nn2c(-c3c(C)nn(C)c3-c3ccc(C(F)(F)F)cc3)nc(CO)c2c(=O)[nH]1	male beagle dog	plasma	intravenous	1 mg/kg	–	clearance	1.3 mL/min/kg
COc1ccc2nccc(N3CCc4c(cc(Cn5ccnc5)cc4-c4cn(C)nc4C(F)(F)F)C3=O)c2c1	male CD-1 mouse	plasma	intravenous	3 mg/kg	–	C0	3430 ng/mL
CC[C@H](C)[C@@H]1NC(=O)[C@@](C)(NC(=O)[C@H](CCCNC(=N)N)NC(=O)[C@H](CC(C)C)NC(=O)[C@@H](NC(=O)[C@H](CCC(N)=O)NC(=O)[C@H](CC(C)C)NC(C)=O)[C@@H](C)O)CCCC=CCCC[C@@](C)(C(=O)N[C@@H](CC(C)C)C(=O)N[C@@H](Cc2ccc3ccccc3c2)C(N)=O)NC(=O)[C@H](CCCNC(=N)N)NC(=O)[C@H](CCC(N)=O)NC1=O	male BALB/c mouse	plasma	intravenous	10 mg/kg	–	clearance	0.713 mL/min/kg
O=C(NCCN1CCCC1)c1cc(-c2ccc(CN3CCOCC3)cc2)nc2ccc(F)cc12	male beagle dog	blood	oral	3 mg/kg	–	Cmax	27 ng/mL
CC(C)(Nc1nc(-c2ccccn2)nc2ccccc12)c1ccccn1	female BALB/c mouse	plasma	intravenous	1 mg/kg	–	C0	1800 ng/mL
